According to ChEMBL document CHEMBL1932938, “From COX-2 inhibitor nimesulide to potent anti-cancer agent: synthesis, in vitro, in vivo and pharmacokinetic evaluation” (Eur J Med Chem, 2012):

Columns and labels:
LOX IMVI = experiment: Growth inhibition of human LOXIMVI cells after 48 hrs by SRB assay; format: functional
SF-268 = experiment: Growth inhibition of human SF268 cells after 48 hrs by SRB assay; format: functional
SK-BR-3 [1] = experiment: Cell cycle arrest in human SK-BR-3 cells assessed as accumulation at G1 phase at 0.10 uM after 3 hrs using propidium iodide staining by FACS analysis; format: functional
In short: (§1)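 SKBR-3 cells in RPMI1640 with 10% heat-inactivated FBS at 37 °C and 5% CO₂ were treated for the stated times. Cells were fixed overnight in 70% EtOH at −20 °C, then stained with propidium iodide buffer (38 mM sodium citrate pH 7.5, 69 µM PI, 120 µg/mL RNase A) for 15 min at room temperature in the dark. Up to 1×10⁴ gated cells were analyzed by flow cytometry, giving percent distribution per phase.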

SK-MEL-2 = experiment: Growth inhibition of human SK-MEL-2 cells after 48 hrs by SRB assay; format: functional
SK-BR-3 [2] = experiment: Cell cycle arrest in human SK-BR-3 cells assessed as accumulation at G1 phase at 0.50 uM after 6 hrs using propidium iodide staining by FACS analysis; format: functional; in short: as §1
OVCAR-5 = experiment: Growth inhibition of human OVCAR5 cells after 48 hrs by SRB assay; format: functional
OVCAR-3 = experiment: Growth inhibition of human OVCAR3 cells after 48 hrs by SRB assay; format: functional
NCI-H23 = experiment: Growth inhibition of human NCI-H23 cells after 48 hrs by SRB assay; format: functional
SK-BR-3 [3] = experiment: Cell cycle arrest in human SK-BR-3 cells assessed as accumulation at S phase at 5 uM after 24 hrs using propidium iodide staining by FACS analysis; format: functional
HT-29 = experiment: Growth inhibition of human HT-29 cells after 48 hrs by SRB assay; format: functional
SF-539 = experiment: Growth inhibition of human SF539 cells after 48 hrs by SRB assay; format: functional
SK-BR-3 [4] = experiment: Cell cycle arrest in human SK-BR-3 cells assessed as accumulation at S phase at 0.25 uM after 24 hrs using propidium iodide staining by FACS analysis; format: functional
Malme-3M = experiment: Growth inhibition of human MALME-3M cells after 48 hrs by SRB assay; format: functional
[5] = Cmax in Sprague-Dawley rat plasma at 20 mg/kg, ip; format: ADME, organism-based; design: dose 20 mg/kg, route intraperitoneal
In short: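 Male Sprague–Dawley rats (300–350 g, n=3), fasted overnight, received one i.p. dose in PBS with 0.1% Tween80 and 20% DMSO. Blood (150 µL) was drawn from saphenous and femoral veins into heparinized tubes at 0–24 h, and plasma was stored at –20 °C. Samples underwent tert-butyl methyl ether/n-hexane extraction, then C18 isocratic LC-MS/MS in MRM mode with an internal standard; the method was validated over 0.1–100 ng/mL.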

SK-BR-3 [6] = experiment: Cell cycle arrest in human SK-BR-3 cells assessed as accumulation at Sub-G1 phase at 0.25 uM after 3 hrs using propidium iodide staining by FACS analysis; format: functional
EKVX = experiment: Growth inhibition of human EKVX cells after 48 hrs by SRB assay; format: functional
SK-BR-3 [7] = experiment: Cell cycle arrest in human SK-BR-3 cells assessed as accumulation at G1 phase at 5 uM after 3 hrs using propidium iodide staining by FACS analysis; format: functional; in short: as §1
UACC-257 = experiment: Growth inhibition of human UACC257 cells after 48 hrs by SRB assay; format: functional
[8] = Terminal half life in Sprague-Dawley rat at 20 mg/kg, ip; format: ADME, organism-based; design: dose 20 mg/kg, route intraperitoneal; conditions: in vivo, read-out: beta t1/2 (converted)
In short: (§2)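 Male Sprague–Dawley rats (300–350 g, n=3), fasted overnight with water allowed. Single 20 mg/kg i.p. dose in PBS with 0.1% Tween80 and 20% DMSO. Blood taken from saphenous and femoral veins into heparinized tubes at 0, 0.25, 0.5, 1, 2, 4, 8 and 24 h. Plasma quantified by LC-MS/MS (MRM, 483.3→404.3) after tert-butyl methyl ether/hexane extraction. Parameters derived non-compartmentally.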

OVCAR-8 = experiment: Growth inhibition of human OVCAR8 cells after 48 hrs by SRB assay; format: functional
SW-620 = experiment: Growth inhibition of human SW620 cells after 48 hrs by SRB assay; format: functional
MDA-MB-468 = experiment: Growth inhibition of human MDA-MB-468 cells after 48 hrs by SRB assay; format: functional
UACC-62 = experiment: Growth inhibition of human UACC62 cells after 48 hrs by SRB assay; format: functional
SK-BR-3 [9] = experiment: Cell cycle arrest in human SK-BR-3 cells assessed as accumulation at S phase at 5 uM after 3 hrs using propidium iodide staining by FACS analysis; format: functional
SK-BR-3 [10] = experiment: Cell cycle arrest in human SK-BR-3 cells assessed as accumulation at Sub-G1 phase at 0.50 uM after 12 hrs using propidium iodide staining by FACS analysis; format: functional
[11] = Mean residence time (0 to t) in Sprague-Dawley rat at 20 mg/kg, ip; format: ADME, organism-based; design: dose 20 mg/kg, route intraperitoneal; conditions: in vivo; in short: as §2
[12] = Apparent oral clearance in Sprague-Dawley rat at 20 mg/kg, ip; format: ADME, organism-based; design: dose 20 mg/kg; conditions: in vivo
In short: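 Male Sprague–Dawley rats (300–350 g), n=3, fasted overnight with water available, given a single 20 mg/kg i.p. dose in PBS with 0.1% Tween80 and 20% DMSO. Blood drawn into heparinized tubes at 0, 0.25, 0.5, 1, 2, 4, 8 and 24 h. Plasma measured by LC-MS/MS against an internal standard. Parameters from non-compartmental analysis.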

HOP-92 = experiment: Growth inhibition of human HOP92 cells after 48 hrs by SRB assay; format: functional
[13] = Tmax in Sprague-Dawley rat plasma at 20 mg/kg, ip; format: ADME, organism-based; design: dose 20 mg/kg, route intraperitoneal; in short: as §2
[14] = read-out: LC50 (the source's name)

Cc1ccc(C)c(COc2cc(NC(=O)c3ccc4c(c3)OCO4)ccc2N(C)S(C)(=O)=O)c1
GI50 (LOX IMVI): 0.0666 µM | TGI (LOX IMVI): > 100 µM | growth inhibition (GI) (LOX IMVI): Dose-dependent effect | CC50 (LOX IMVI; [14]): > 100 µM | growth inhibition (GI) (SF-268): Dose-dependent effect | GI50 (SF-268; SF-268, 48 h): 0.288 µM | TGI (SF-268; SF-268, 48 h): > 100 µM | CC50 (SF-268; SF-268, 48 h, read-out: LC50 (the source's name)): > 100 µM | Activity (SK-BR-3 [1]): 70.84% | growth inhibition (GI) (SK-MEL-2): Dose-dependent effect | GI50 (SK-MEL-2; SK-MEL-2, 48 h): 0.0897 µM | TGI (SK-MEL-2; SK-MEL-2, 48 h): 0.616 µM | CC50 (SK-MEL-2; SK-MEL-2, 48 h, read-out: LC50 (the source's name)): > 100 µM | Activity (SK-BR-3 [2]): 67.1% | growth inhibition (GI) (OVCAR-5): Dose-dependent effect | GI50 (OVCAR-5; OVCAR-5, 48 h): 0.538 µM | TGI (OVCAR-5; OVCAR-5, 48 h): > 100 µM | growth inhibition (GI) (OVCAR-3): Dose-dependent effect | TGI (OVCAR-3; OVCAR-3, 48 h): 0.166 µM | growth inhibition (GI) (NCI-H23): Dose-dependent effect | GI50 (NCI-H23; NCI-H23, 48 h): 0.162 µM | TGI (NCI-H23; NCI-H23, 48 h): > 100 µM | CC50 (NCI-H23; NCI-H23, 48 h, read-out: LC50 (the source's name)): > 100 µM | Activity (SK-BR-3 [3]): 11.53% | growth inhibition (GI) (HT-29): Dose-dependent effect | GI50 (HT-29; HT-29, 48 h): 0.0772 µM | TGI (HT-29; HT-29, 48 h): 0.419 µM | CC50 (HT-29; HT-29, 48 h, read-out: LC50 (the source's name)): > 100 µM | growth inhibition (GI) (SF-539): Dose-dependent effect | GI50 (SF-539; SF-539, 48 h): 0.125 µM | CC50 (SF-539; SF-539, 48 h, read-out: LC50 (the source's name)): > 100 µM | Activity (SK-BR-3 [4]): 10.87% | GI50 (Malme-3M): 0.229 µM | TGI (Malme-3M): > 100 µM | growth inhibition (GI) (Malme-3M): Dose-dependent effect | CC50 (Malme-3M; [14]): > 100 µM | Cmax [5]: 1.5 µg/mL | Activity (SK-BR-3 [6]): 3.23% | GI50 (EKVX): 0.598 µM | TGI (EKVX): > 100 µM | growth inhibition (GI) (EKVX): Dose-dependent effect | CC50 (EKVX; [14]): > 100 µM | Activity (SK-BR-3 [7]): 69.09% | growth inhibition (GI) (UACC-257): Dose-dependent effect | GI50 (UACC-257; UACC-257, 48 h): 0.144 µM | TGI (UACC-257; UACC-257, 48 h): > 100 µM | CC50 (UACC-257; UACC-257, 48 h, read-out: LC50 (the source's name)): > 100 µM | half-life [8]: 3.12 h | growth inhibition (GI) (OVCAR-8): Dose-dependent effect | GI50 (OVCAR-8; OVCAR-8, 48 h): 0.265 µM | TGI (OVCAR-8; OVCAR-8, 48 h): > 100 µM | CC50 (OVCAR-8; OVCAR-8, 48 h, read-out: LC50 (the source's name)): > 100 µM | growth inhibition (GI) (SW-620): Dose-dependent effect | GI50 (SW-620; SW-620, 48 h): 0.112 µM | TGI (SW-620; SW-620, 48 h): > 100 µM | CC50 (SW-620; SW-620, 48 h, read-out: LC50 (the source's name)): > 100 µM | growth inhibition (GI) (MDA-MB-468): Dose-dependent effect | GI50 (MDA-MB-468; MDA-MB-468, 48 h): 0.155 µM | TGI (MDA-MB-468; MDA-MB-468, 48 h): 0.401 µM | growth inhibition (GI) (UACC-62): Dose-dependent effect | GI50 (UACC-62; UACC-62, 48 h): 0.414 µM | TGI (UACC-62; UACC-62, 48 h): > 100 µM | CC50 (UACC-62; UACC-62, 48 h, read-out: LC50 (the source's name)): > 100 µM | Activity (SK-BR-3 [9]): 16.49% | Activity (SK-BR-3 [10]): 6.36% | MRT last [11]: 6 h | CL/F [12]: 8 mL/min | growth inhibition (GI) (HOP-92): Dose-dependent effect | GI50 (HOP-92; HOP-92, 48 h): 3.22 µM | TGI (HOP-92; HOP-92, 48 h): > 100 µM | CC50 (HOP-92; HOP-92, 48 h, read-out: LC50 (the source's name)): > 100 µM | Tmax [13]: 2 h
